Published values of several laboratories.
Lines come from different studies, so protocols differ.
Organism: Mycobacterium tuberculosis
Effect on: microbial growth

Compound	method	strain	time	MIC
CCc1cc(=O)c2c(OCC(O)CN3CCCCC3)c3ccoc3c(OC)c2o1 (stereo not shown)	resazurin	H37RV	21 days	64 µg/mL
NNC(=O)c1ccncc1		H37RV		0.62 µM
O=c1[nH]c2ncsc2c(=O)n1O				27.4 µM
Clc1ccc(CCNc2cc(C3CCCO3)nc3nncn23)cc1 (stereo not shown)		H37RV		73 µM
CO[C@H]1/C=C/O[C@@]2(C)Oc3c(C)c(O)c4c(O)c(c(/C=N/N5CCN(C6CCCC6)CC5)c(O)c4c3C2=O)NC(=O)/C(C)=C\C=C\[C@H](C)[C@H](O)[C@@H](C)[C@@H](O)[C@@H](C)[C@H](OC(C)=O)[C@@H]1C	resazurin	H37RV	7 days	0.2 µg/mL
CO[C@H]1/C=C/O[C@@]2(C)Oc3c(C)c(O)c4c(O)c(c(/C=N/N5CCN(C)CC5)c(O)c4c3C2=O)NC(=O)/C(C)=C\C=C\[C@H](C)[C@H](O)[C@@H](C)[C@@H](O)[C@@H](C)[C@H](OC(C)=O)[C@@H]1C	resazurin	H37RV	5 days	0.03 µg/mL
NNC(=O)c1ccncc1	resazurin	H37RV		0.228 µM
FC(F)(F)c1ccc(CCNc2cc(-c3cccs3)nc3nncn23)cc1		H37RV		0.31 µM
CCCc1nc2[nH]c(=O)n(O)c(=O)c2s1				47.4 µM
CCc1cc(=O)c2c(OCC(O)CNC(C)C)c3ccoc3c(OC)c2o1 (stereo not shown)	resazurin	H37RV	21 days	64 µg/mL
O=[N+]([O-])c1cn2c(n1)OC[C@@H](OCc1ccc(OC(F)(F)F)cc1)C2		H37RV		0.125 µg/mL
CO[C@H]1/C=C/O[C@@]2(C)Oc3c(C)c(O)c4c(O)c(c(/C=N/N5CCN(C)CC5)c(O)c4c3C2=O)NC(=O)/C(C)=C\C=C\[C@H](C)[C@H](O)[C@@H](C)[C@@H](O)[C@@H](C)[C@H](OC(C)=O)[C@@H]1C	resazurin	H37RV		0.152 µM
Cc1nc2[nH]c(=O)n(O)c(=O)c2s1				20.4 µM
[H]/N=C(/N)N[C@H]1[C@H](O)[C@@H](O)[C@H](O[C@@H]2O[C@@H](C)[C@](O)(C=O)[C@H]2O[C@@H]2O[C@@H](CO)[C@H](O)[C@@H](O)[C@@H]2NC)[C@@H](N/C(N)=N\[H])[C@@H]1O	resazurin		21 days	64 µg/mL
NC(=S)NN=Cc1ccc(OC(=O)CN2C(=O)CSC2=O)c(Br)c1	resazurin	H37RV		9.27 µM
FC(F)(F)c1ccc(CCNc2cc(-c3ccccn3)nc3nncn23)cc1		H37RV		0.53 µM
CCc1cc(=O)c2c(OCC(O)CNC(C)(C)C)c3ccoc3c(OC)c2o1 (stereo not shown)	resazurin	H37RV	21 days	128 µg/mL
Cc1ccc(-c2cc(NCCc3ccc(C(F)(F)F)cc3)n3cnnc3n2)o1		H37RV		0.37 µM
CCc1cc(=O)c2c(OCC(O)CN3CCOCC3)c3ccoc3c(OC)c2o1 (stereo not shown)	resazurin	H37RV	21 days	256 µg/mL
FC(F)(F)Oc1ccc(CCNc2cc(-c3cccs3)nc3nncn23)cc1		H37RV		0.33 µM
CCOC(=O)c1c(-c2ccc(OC)cc2)oc2ccc(O)c(CN3CCN(Cc4cn(C[C@H]5O[C@H](O[C@H]6O[C@H](CO)[C@@H](O)[C@H](O)[C@H]6O)[C@H](O)[C@@H](O)[C@@H]5O)nn4)CC3)c12		CDC1551		5.3 µM
O=C(Cc1ccccc1)Nc1cc(-c2ccccn2)nc2nncn12		H37RV		2 µM
CCc1cc(=O)c2c(OCC(O)CN(CC)CC)c3ccoc3c(OC)c2o1 (stereo not shown)	resazurin	H37RV	21 days	128 µg/mL
c1ccc(-c2cc(NCCC34CC5CC(CC(C5)C3)C4)n3ncnc3n2)nc1		H37RV		12 µM
CO[C@H]1/C=C/O[C@@]2(C)Oc3c(C)c(O)c4c(O)c(c(/C=N/N5CCN(C)CC5)c(O)c4c3C2=O)NC(=O)/C(C)=C\C=C\[C@H](C)[C@H](O)[C@@H](C)[C@@H](O)[C@@H](C)[C@H](OC(C)=O)[C@@H]1C		H37RA		0.01 µM
